OXTR agonist: human OXTR agonism; activation, % at 3 µM; actives 0.32% (n = 320,000); CHO-OTR cells, Fluo-8 calcium fluorescence; normalized: DMSO 0%, oxytocin 100%; P30559;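 active means activation above the mean of all tested compounds plus 3 SD, cutoff set per screening run, cut at about 20% in these data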;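 further: peak over basal fluorescence ratio from a 100 s FLIPR kinetic read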
OX1R antag-1: OX1R (human) antagonism; O43613; OX1R-expressing cells, FRET antagonist read-out; inhibition, % at 6.6 µM; actives 1.8% (n = 330,000); AID 485270; in the data active means inhibition mostly above about 38%, no sharp cut-off; inactive means mostly below about 40%;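 further: 0% = agonist challenge alone and 100% = reference antagonist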
CHO parental Ca: counter-screen for OX1R antagonists: effect in parental CHO cells; actives 0.63% (n = 330,000); inhibition, % at 5.6 µM; parental CHO-K1, ATP-induced calcium, Fluo-8 fluorescence;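 active means inhibition above that plate's mean sample inhibition plus 3 SD, cut at about 26% in these data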;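 further: 0% = ATP-challenged DMSO wells and 100% = DMSO wells without ATP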
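test system = CHO parental line | reagent = ATP stimulus | measured by = intracellular calcium via Fluo-8 no-wash fluorescent dye | control set = ATP and no-ATP DMSO wells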
OX1R antag-2: antagonists of human orexin 1 receptor | CHO/OX1R cells, Fluo-8 calcium fluorescence, orexin A | inhibition, % at 5 µM | actives 0.43% (n = 330,000);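 active means inhibition above its plate's threshold, mean inhibition of all tested compounds on the plate plus 3 SD, cut at about 37% in these data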;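 further: 0% = orexin A challenge wells and 100% = SB-334867-A antagonist wells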
OXTR potentiate: potentiators of human oxytocin receptor; P30559; CHO-OTR cells, Fluo-8 calcium fluorescence, potentiator mode; 0% = oxytocin EC15, 100% = EC100; activation, % at 3 µM; actives 0.061% (n = 320,000); AID 2445;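 active means activation above that plate's cutoff, the mean activation of tested compounds plus 3 SD, cut at about 6.6% in these data, passing the limit was not always enough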;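 further: 100% uses oxytocin at 75 nM as the full agonist control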
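Material: CHO-OTR cells, human receptor; compound dosing: single dose, 3.0 µM nominal final compound concentration; schedule: 6 min compound pre-incubation at room temperature, 100 s kinetic read; measured by: kinetic Fluo-8 calcium fluorescence; read-out basis: % activation vs EC15 and EC100 oxytocin; controls: EC15 oxytocin alone as 0%, 75 nM oxytocin as 100%; replicates: singlicate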
V1aR counter: V1a receptor agonism, counter-screen for OXTR agonists. AID 2797. P37288. activation, % at 3 µM. CHO-V1R cells, Fluo-8 calcium fluorescence, agonist mode; 0% DMSO, 100% 3 nM vasopressin. actives 0.25% (n = 320,000);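 active means activation above the mean activation of all tested compounds plus 3 SD, per screening run, cut at about 20% in these data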;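 further: signal is peak over basal fluorescence ratio across a 100 second FLIPR read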
Target sequence (P37288 whole entry, looked up): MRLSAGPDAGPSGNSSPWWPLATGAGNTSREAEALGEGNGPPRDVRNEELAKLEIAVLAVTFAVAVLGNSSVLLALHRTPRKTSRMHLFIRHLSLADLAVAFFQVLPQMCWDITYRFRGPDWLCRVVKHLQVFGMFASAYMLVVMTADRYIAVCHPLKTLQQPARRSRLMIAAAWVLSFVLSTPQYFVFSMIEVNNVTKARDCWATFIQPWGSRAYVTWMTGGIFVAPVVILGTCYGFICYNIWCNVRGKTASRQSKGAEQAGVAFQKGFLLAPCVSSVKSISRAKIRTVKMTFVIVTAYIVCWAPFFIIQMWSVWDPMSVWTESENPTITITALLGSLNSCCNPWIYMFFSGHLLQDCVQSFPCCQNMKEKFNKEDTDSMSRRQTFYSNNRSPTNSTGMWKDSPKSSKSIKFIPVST
Active calls of the source: *. A selection: hits, their analogues and other compounds. The true share with any hit is near 2.7%.

Screening O=C1CN(C(=O)COC(=O)c2ccc([N+](=O)[O-])o2)c2ccccc2N1 returned OXTR agonist 1.1, OX1R antag-1 34.2*, CHO parental Ca -6.3, OX1R antag-2 -19.8, OXTR potentiate 1.4 and V1aR counter 0.3.
Cc1ccc(Cn2c(=N)c(C(=O)NCCN3CCOCC3)cc3c(=O)n4ccccc4nc32)cc1 was read as OXTR agonist -0.1, OX1R antag-1 53.6*, CHO parental Ca -16.4, OX1R antag-2 -4.0, OXTR potentiate -0.5 and V1aR counter -0.1.
CCOc1ccc(NS(=O)(=O)c2csc(C(N)=O)c2)cc1 was read as OXTR agonist 0.3, OX1R antag-1 -5.2, CHO parental Ca -4.0, OX1R antag-2 -14.8, OXTR potentiate -12.4 and V1aR counter 0.0.
O=C(CN1C(=O)c2cccc3cccc(c23)C1=O)NCCCO was read as OXTR agonist 1.0, OX1R antag-1 56.9*, CHO parental Ca -1.7, OX1R antag-2 -5.5, OXTR potentiate 2.2 and V1aR counter -0.3.
For Cc1ccc(OCCNC(=O)c2ccccc2F)cc1 the results were OXTR agonist -2.6, OX1R antag-1 -1.5, CHO parental Ca -9.5, OX1R antag-2 -28.3, OXTR potentiate -18.2 and V1aR counter 0.1.
COC(=O)c1ccc(C)c(NC(=O)CCn2[nH]c(=O)ccc2=O)c1 was read as OXTR agonist 1.0, OX1R antag-1 20.8, CHO parental Ca -6.4, OX1R antag-2 -14.3, OXTR potentiate 4.8 and V1aR counter -0.1.
For Cc1csc2c(N3CCN(C(=O)NC(C)(C)C)CC3)ncnc12 the results were OXTR agonist 2.7, OX1R antag-1 9.2, CHO parental Ca -3.5, OX1R antag-2 -16.0, OXTR potentiate -1.8 and V1aR counter 5.0.
For CN(C)c1ccc(/C=C/c2nc3ccccc3c(=O)n2-c2ccc(C(=O)O)cc2)cc1 the results were OXTR agonist 77.3*, OX1R antag-1 13.8, CHO parental Ca 63.9*, OX1R antag-2 83.3*, OXTR potentiate -26.5 and V1aR counter 82.4*.
COc1ccc2oc(=O)c(C(=O)NCC3CCCO3)cc2c1 (stereo unspecified) was read as OXTR agonist 0.0, OX1R antag-1 61.2*, CHO parental Ca -10.2, OX1R antag-2 -10.1, OXTR potentiate -4.1 and V1aR counter 0.5.
Nc1c(SCCC(=O)O)ccc2c1C(=O)c1ccccc1C2=O was read as OXTR agonist 9.5, OX1R antag-1 42.8*, CHO parental Ca 11.7, OX1R antag-2 5.7, OXTR potentiate -18.9 and V1aR counter 13.9.
For CCCSCCCNC(=O)CN1C(=O)COc2ccc(S(=O)(=O)N3CCCC3)cc21 the results were OXTR agonist -1.8, OX1R antag-1 10.3, CHO parental Ca -20.0, OX1R antag-2 -21.9, OXTR potentiate -0.5 and V1aR counter -0.2.
Screening O=S(=O)(O)c1cccc2cccc(Nc3ccccc3)c12 returned OXTR agonist -0.5, OX1R antag-1 11.8, CHO parental Ca -9.2, OX1R antag-2 -15.7, OXTR potentiate -15.7 and V1aR counter -0.2.
COc1ccc(/C=C2\CCc3c2nc2ccccc2c3C(=O)O)cc1OC was read as OXTR agonist 10.9, OX1R antag-1 75.2*, CHO parental Ca 6.6, OX1R antag-2 0.3, OXTR potentiate -3.9 and V1aR counter 10.6.
O=S(=O)(Nc1ccc(F)cc1)c1ccc(S(=O)(=O)N2CCOCC2)cc1 was read as OXTR agonist 26.6*, OX1R antag-1 5.5, CHO parental Ca -4.8, OX1R antag-2 18.6, OXTR potentiate -12.2 and V1aR counter 21.5*.
Screening Cc1ccc(Cn2nnc(C(=O)Nc3cccc(C)c3C)c2N)cc1 returned OXTR agonist 37.6*, OX1R antag-1 3.1, CHO parental Ca 25.5, OX1R antag-2 37.1*, OXTR potentiate -10.1 and V1aR counter 37.9*.
`CCN(CC)c1cccc(OC(=O)c2cccnc2Cl)c1` gave OXTR agonist -2.2, OX1R antag-1 19.3, CHO parental Ca -29.1, OX1R antag-2 -30.7, OXTR potentiate -2.1 and V1aR counter -1.9.
`COc1cccc(-c2cc(C(=O)Nc3ccc(OC)c(OC)c3)no2)c1` gave OXTR agonist 0.8, OX1R antag-1 84.3*, CHO parental Ca -17.3, OX1R antag-2 20.5, OXTR potentiate -8.5 and V1aR counter 2.0.
For COC(=O)c1ccc(CSc2nc3c(cnn3-c3ccccc3)c(=O)[nH]2)o1 the results were OXTR agonist 0.9, OX1R antag-1 54.6*, CHO parental Ca -15.8, OX1R antag-2 11.1, OXTR potentiate -10.7 and V1aR counter 0.5.
`Cc1ccc(NN2C(=O)C=C(c3ccc(Cl)cc3)C2=O)cc1` gave OXTR agonist 1.5, OX1R antag-1 39.5, CHO parental Ca 68.3*, OX1R antag-2 72.7*, OXTR potentiate -17.4 and V1aR counter 4.4.
For CC1=CC2=NC(=O)CC(C)(C(=O)N(CC(=O)NC3CCCC3)Cc3ccccc3)N2C=C1 (stereo unspecified) the results were OXTR agonist 0.4, OX1R antag-1 22.4, CHO parental Ca -9.4, OX1R antag-2 3.4, OXTR potentiate -8.9 and V1aR counter 0.4.
For COc1ccc(-c2csc(Nc3ccc(S(=O)(=O)Nc4cc(C)on4)cc3)n2)cc1 the results were OXTR agonist 0.9, OX1R antag-1 40.4*, CHO parental Ca 4.8, OX1R antag-2 10.2, OXTR potentiate -5.0 and V1aR counter 1.5.
Screening O=[N+]([O-])c1cc(Cl)cc(/C=N\Nc2ccccn2)c1O returned OXTR agonist -0.7, OX1R antag-1 66.5, CHO parental Ca 10.2, OX1R antag-2 -11.3, OXTR potentiate -9.0 and V1aR counter -0.5.
For Cc1cccc(C(=O)NNC(=O)c2c(O)c3ccccc3n(C)c2=O)c1 the results were OXTR agonist 2.5, OX1R antag-1 20.6, CHO parental Ca 40.0*, OX1R antag-2 12.9, OXTR potentiate -14.0 and V1aR counter 10.3.
Screening Cc1c(C=O)c2cc(OCc3ccccc3)ccc2n1C returned OXTR agonist 0.3, OX1R antag-1 21.3, CHO parental Ca -10.7, OX1R antag-2 -12.3, OXTR potentiate -2.5 and V1aR counter 0.3.
